Active and inactive are the calls of the source.
Columns and labels:
Paracentrotus lividus [1] = assay: Antiproliferative activity against Paracentrotus lividus embryo assessed as cleavage alteration after 10 to 15 mins fertilization 45 to 60 mins before first mitotic cycle completeion; format: functional, organism-based
Outline: (§1)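 Paracentrotus lividus embryos, gametes obtained by intracoelomic 0.5 M KCl injection. Fertilized eggs ([…] post-fertilization, 45–60 min before first mitosis) were exposed to 2-fold decreasing concentrations, at up to 3000 embryos/mL in filtered sea water at room temperature. Stocks were 5 mM in 95% EtOH or 5–10 mM in DMSO, diluted 10-fold with 95% EtOH. Read-out was scored at 2.5–6 h: threshold concentration for cleavage alteration or full mitotic arrest. Duplicate measurements.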

Paracentrotus lividus [2] = assay: Cytotoxicity against Paracentrotus lividus embryo assessed as embryo spinning after 9 to 12 hrs fertilization and 0.5 to 20 hrs treatment; format: functional, organism-based
Outline: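 Paracentrotus lividus free-swimming blastulae treated just after hatching (9–12 h post-fertilization). Behavior was monitored by light microscopy and embryo spinning scored as threshold concentration. Embryos were held in filtered sea water at room temperature with paddle agitation. Compound stocks were in 95% EtOH or DMSO diluted in EtOH; maximal tolerated final DMSO 0.05%, EtOH 1%.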

Paracentrotus lividus [3] = assay: Antimitotic activity against Paracentrotus lividus embryo assessed as cleavage arrest after 10 to 15 mins fertilization 45 to 60 mins before first mitotic cycle completeion; format: functional, organism-based; outline: as §1
Paracentrotus lividus [4] = assay: Toxicity in Paracentrotus lividus embryo assessed as mortality at => 1 uM after 9 to 12 hrs fertilization; format: organism-based; conditions: in vivo
A549 [5] = assay: Cytotoxicity against human A549 cells after 24 hrs by MTT assay; format: functional, cell-based; conditions: A549, 24 h
Outline: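 A549 cells in DMEM/10% FBS at 3 × 10³ cells/well, treated 24 h (8 wells per concentration), with 0.4% DMSO as control. MTT (final 0.5 mg/mL) was added for the last 2 h and formazan dissolved in DMSO containing 10% SDS/0.6% acetic acid. OD read at 590 nm (690 nm reference). Three repeats; IC50 from sigmoidal fit.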

[6] = Inhibition of tubulin polymerization at 10 uM
A549 [7] = assay: Induction of microtubule disruption in human A549 cells at 5 uM after 8 hrs by indirect immunofluorescence microscopic analysis; format: functional, cell-based
Outline: (§2)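 A549 cells on glass coverslips (2 × 10⁴ per coverslip) exposed 8 h at 37 °C, 5% CO₂, with 0.6% DMSO as negative control. Fixed cells were stained with mouse anti-α-tubulin (1:400) and Alexa Fluor 488 goat anti-mouse IgG (1:200). Microtubule network examined by fluorescence microscopy.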

Bos taurus = species: Bos taurus; assay: Inhibition of purified bovine brain tubulin polymerization at 10 uM after 1 hr by VEC-DIC microscopic analysis
Outline: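 Bovine brain tubulin (1.2 mg/mL) in BRB80 (80 mM PIPES pH 6.8, 1 mM MgCl₂, 1 mM EGTA) was polymerized with 10% DMSO and 0.5 mM GTP. It was then incubated 1 h at 37 °C with compound, using 0.6% DMSO as negative control. Microtubule assembly was scored by VEC-DIC video microscopy.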

A549 [8] = assay: Cell cycle arrest in human A549 cells assessed as accumulation at G2/M phase after 24 hrs using propidium iodide staining by flow cytometry; format: functional, cell-based
Outline: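 A549 cells seeded at 5 × 10⁵ per 50 mm dish and treated 24 h, with 0.4% DMSO as negative control. Cells were trypsinized, fixed in 70% ethanol at −20 °C, then treated with RNase 1 mg/mL for 30 min at 37 °C and propidium iodide for 30 min at 37 °C. DNA content of 10000 cells measured by flow cytometry; EC50 for G2/M accumulation.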

A549 [9] = assay: Induction of microtubule disruption in human A549 cells at 25 uM after 8 hrs by indirect immunofluorescence microscopic analysis; format: functional, cell-based; outline: as §2
A549 [10] = assay: Induction of microtubule disruption in human A549 cells at 20 uM after 8 hrs by indirect immunofluorescence microscopic analysis; format: functional, cell-based
[11] = Homo sapiens, A549, 24 h, read-out: EC50

COc1ccc(/C=C\c2cc(OC)c(OC)c(OC)c2)cc1OP(=O)(O)O [FOSBRETABULIN DISODIUM]
EC50 (Paracentrotus lividus [1]): 5 nM | EC50 (Paracentrotus lividus [2]): 1000 nM | EC50 (Paracentrotus lividus [3]): 10 nM

c1ccc(-c2nnc(Nc3ccc4c(c3)OCO4)o2)c(NCc2ccncc2)c1
EC50 (Paracentrotus lividus [1]): 0.5 nM | EC50 (Paracentrotus lividus [2]): 5 nM | EC50 (Paracentrotus lividus [3]): 2 nM

c1cncc(CNc2csnc2-c2nnc(Nc3ccc4c(c3)OCO4)o2)c1
EC50 (Paracentrotus lividus [1]): 5 nM | EC50 (Paracentrotus lividus [2]): 50 nM | EC50 (Paracentrotus lividus [3]): 50 nM

COc1cc(-c2nnc(Nc3ccc4c(c3)OCO4)o2)cc(OC)c1OC
EC50 (Paracentrotus lividus [1]): 400 nM | EC50 (Paracentrotus lividus [2]): > 5000 nM | Activity (Paracentrotus lividus [4]): Toxic | EC50 (Paracentrotus lividus [3]): 1000 nM

Nc1csnc1-c1nnc(Nc2ccc(Cl)cc2)o1
EC50 (Paracentrotus lividus [1]): 200 nM | EC50 (Paracentrotus lividus [2]): 500 nM | EC50 (Paracentrotus lividus [3]): 500 nM

c1ccc(-c2nnc(Nc3ccc4c(c3)OCCO4)o2)c(NCc2ccncc2)c1
EC50 (Paracentrotus lividus [1]): 0.5 nM | IC50 (A549 [5]): 15 nM | Activity [6]: Active | EC50 (Paracentrotus lividus [2]): 5 nM | Activity (A549 [7]): Active | Activity (Bos taurus): Active | EC50 (A549 [8]; [11]): 44.5 nM | EC50 (A549 [8]; a549): Dose-dependent effect | EC50 (Paracentrotus lividus [3]): 2 nM

Nc1[nH]ncc1-c1nnc(Nc2ccc3c(c2)OCO3)o1
EC50 (Paracentrotus lividus [1]): > 20000 nM | EC50 (Paracentrotus lividus [2]): > 20000 nM | EC50 (Paracentrotus lividus [3]): > 20000 nM

Nc1ccccc1-c1nnc(Nc2ccc3c(c2)OCO3)o1
EC50 (Paracentrotus lividus [1]): 1 nM | IC50 (A549 [5]): 3000 nM | Activity [6]: Active | EC50 (Paracentrotus lividus [2]): 1000 nM | Activity (A549 [7]): inactive | Activity (A549 [9]): Active | Activity (Bos taurus): Active | EC50 (A549 [8]; [11]): 8550 nM | EC50 (Paracentrotus lividus [3]): 10 nM

COc1cc(N)c(-c2nnc(Nc3ccc4c(c3)OCO4)o2)c(OC)c1
EC50 (Paracentrotus lividus [1]): 50 nM | EC50 (Paracentrotus lividus [2]): 1000 nM | EC50 (Paracentrotus lividus [3]): 200 nM

COc1ccc(/C=C\c2cc(OC)c3c(c2)OCO3)cc1O [Combretastatin A-2]
EC50 (Paracentrotus lividus [1]): 2 nM | EC50 (Paracentrotus lividus [2]): 50 nM | EC50 (Paracentrotus lividus [3]): 10 nM

COc1ccc(-c2nnc(Nc3ccc4c(c3)OCCO4)o2)c(N)c1
EC50 (Paracentrotus lividus [1]): 25 nM | EC50 (Paracentrotus lividus [2]): 200 nM | EC50 (Paracentrotus lividus [3]): 100 nM

c1cncc(CNc2ccccc2-c2nnc(Nc3ccc4c(c3)OCO4)o2)c1
EC50 (Paracentrotus lividus [1]): 1 nM | EC50 (Paracentrotus lividus [2]): 5 nM | EC50 (Paracentrotus lividus [3]): 5 nM

Nc1csnc1-c1nnc(Nc2ccc3c(c2)OCO3)o1
EC50 (Paracentrotus lividus [1]): 500 nM | IC50 (A549 [5]): > 20000 nM | Activity (A549 [10]): inactive | EC50 (Paracentrotus lividus [2]): > 5000 nM | EC50 (A549 [8]; [11]): > 20000 nM | EC50 (Paracentrotus lividus [3]): 4000 nM

COC(=O)Nc1nc2cc(C(=O)c3cccs3)ccc2[nH]1 [NOCODAZOLE]
EC50 (Paracentrotus lividus [1]): 5 nM | IC50 (A549 [5]): 36.6 nM | EC50 (Paracentrotus lividus [2]): 100 nM | EC50 (A549 [8]; [11]): 106 nM | EC50 (Paracentrotus lividus [3]): 10 nM

CS(=O)(=O)c1ccc(Nc2nnc(-c3ccccc3N)o2)cc1
EC50 (Paracentrotus lividus [1]): 4000 nM | EC50 (Paracentrotus lividus [2]): > 5000 nM | EC50 (Paracentrotus lividus [3]): > 4000 nM

c1cncc(CNc2cn[nH]c2-c2nnc(Nc3ccc4c(c3)OCCO4)o2)c1
EC50 (Paracentrotus lividus [1]): 1000 nM | EC50 (Paracentrotus lividus [2]): > 10000 nM | EC50 (Paracentrotus lividus [3]): > 10000 nM

c1cc(CNc2csnc2-c2nnc(Nc3ccc4c(c3)OCCO4)o2)ccn1
EC50 (Paracentrotus lividus [1]): 2 nM | IC50 (A549 [5]): 53.5 nM | Activity [6]: Active | EC50 (Paracentrotus lividus [2]): 100 nM | Activity (A549 [7]): Active | Activity (Bos taurus): Active | EC50 (A549 [8]; [11]): 63 nM | EC50 (A549 [8]; a549): Dose-dependent effect | EC50 (Paracentrotus lividus [3]): 5 nM

c1cncc(CNc2ccccc2-c2nnc(Nc3ccc4c(c3)OCCO4)o2)c1
EC50 (Paracentrotus lividus [1]): 1 nM | EC50 (Paracentrotus lividus [2]): 5 nM | EC50 (Paracentrotus lividus [3]): 5 nM

Nc1ccccc1-c1nnc(Nc2ccc3c(c2)OCCO3)o1
EC50 (Paracentrotus lividus [1]): 1 nM | IC50 (A549 [5]): 1570 nM | Activity [6]: Active | EC50 (Paracentrotus lividus [2]): 100 nM | Activity (A549 [7]): inactive | Activity (A549 [9]): Active | Activity (Bos taurus): Active | EC50 (A549 [8]; [11]): 2820 nM | EC50 (Paracentrotus lividus [3]): 20 nM

COc1cc([C@@H]2c3cc4c(cc3[C@H](O)[C@H]3COC(=O)[C@H]23)OCO4)cc(OC)c1OC [PODOFILOX]
EC50 (Paracentrotus lividus [1]): 20 nM | EC50 (Paracentrotus lividus [2]): 500 nM | EC50 (Paracentrotus lividus [3]): 50 nM

c1cc(CNc2csnc2-c2nnc(Nc3ccc4c(c3)OCO4)o2)ccn1
EC50 (Paracentrotus lividus [1]): 2 nM | EC50 (Paracentrotus lividus [2]): 20 nM | EC50 (Paracentrotus lividus [3]): 5 nM

c1ccc(-c2nnc(Nc3ccc4c(c3)OCCO4)o2)c(NCc2ccns2)c1
EC50 (Paracentrotus lividus [1]): 2000 nM | EC50 (Paracentrotus lividus [2]): 5000 nM | EC50 (Paracentrotus lividus [3]): 5000 nM

Clc1ccc(Nc2nnc(-c3nscc3NCc3cccnc3)o2)cc1
EC50 (Paracentrotus lividus [1]): 500 nM | EC50 (Paracentrotus lividus [2]): > 2500 nM | EC50 (Paracentrotus lividus [3]): 2000 nM

Nc1cc2c(cc1-c1nnc(Nc3ccc4c(c3)OCO4)o1)OCO2
EC50 (Paracentrotus lividus [1]): 50 nM | EC50 (Paracentrotus lividus [2]): 200 nM | EC50 (Paracentrotus lividus [3]): 500 nM

c1cncc(CNc2cn[nH]c2-c2nnc(Nc3ccc4c(c3)OCO4)o2)c1
EC50 (Paracentrotus lividus [1]): 1000 nM | EC50 (Paracentrotus lividus [2]): > 10000 nM | EC50 (Paracentrotus lividus [3]): > 10000 nM

c1cncc(CNc2csnc2-c2nnc(Nc3ccc4c(c3)OCCO4)o2)c1
EC50 (Paracentrotus lividus [1]): 5 nM | EC50 (Paracentrotus lividus [2]): 100 nM | EC50 (Paracentrotus lividus [3]): 10 nM

Cn1ncc(NCc2cccnc2)c1-c1nnc(Nc2ccc3c(c2)OCCO3)o1
EC50 (Paracentrotus lividus [1]): 200 nM | EC50 (Paracentrotus lividus [2]): > 2500 nM | EC50 (Paracentrotus lividus [3]): 1000 nM

Nc1nc2ccccc2cc1-c1nnc(Nc2ccc3c(c2)OCO3)o1
EC50 (Paracentrotus lividus [1]): 50 nM | EC50 (Paracentrotus lividus [2]): > 2000 nM | EC50 (Paracentrotus lividus [3]): 2000 nM

— ChEMBL document CHEMBL1157842, “Novel derivatives of 1,3,4-oxadiazoles are potent mitostatic agents featuring strong microtubule depolymerizing activity in the sea urchin embryo and cell culture assays” (Eur J Med Chem, 2010)
